Assays:
Enterococcus faecalis = assay: Antimicrobial activity against Enterococcus faecalis clinical isolate after 18 to 24 hrs by micro-dilution method; assay type: functional
Klebsiella pneumoniae = assay: Antimicrobial activity against Klebsiella pneumoniae clinical isolate after 18 to 24 hrs by micro-dilution method; assay type: functional
Pichia kudriavzevii = assay: Antifungal activity against Candida krusei ATCC 6258 after 18 to 24 hrs by micro-dilution method; assay type: functional
Procedure, shortened: (§1)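 Broth micro-dilution MIC, fungi. Fresh broth cultures were made in normal saline. Compounds were serially diluted in microtiter plates across 8 concentrations, 100 down to 0.78. Standardized inoculum was 1–2 × 10^7 cfu/ml. Medium was Sabouraud dextrose pH 7.3 ± 0.2. Plates were incubated aerobically at 37 °C for 18–24 h. MIC is the lowest concentration with no visible growth or turbidity versus control. Fluconazole was the reference.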

Shigella boydii = assay: Antimicrobial activity against Shigella boydii clinical isolate after 18 to 24 hrs by micro-dilution method; assay type: functional
Candida albicans [1] = assay: Antifungal activity against Candida albicans ATCC 90028 after 18 to 24 hrs by micro-dilution metho; assay type: functional; procedure, shortened: as §1
Candida albicans [2] = assay: Antifungal activity against Candida albicans clinical isolate after 18 to 24 hrs by micro-dilution method; assay type: functional; procedure, shortened: as §1
Aspergillus fumigatus = assay: Antimicrobial activity against Aspergillus fumigatus clinical isolate after 18 to 24 hrs by micro-dilution method; assay type: functional; procedure, shortened: as §1
Candida tropicalis = assay: Antifungal activity against Candida tropicalis ATCC 750 after 18 to 24 hrs by micro-dilution method; assay type: functional; procedure, shortened: as §1
[3] = Cytotoxicity against human RBC assessed as hemolytic activity at 100 uM after 1 hr by spectophotometry; assay type: cell-based, Erythrocyte; conditions: red blood cells (RBC), read-out: Activity
Procedure, shortened: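 Hemolysis, fresh human blood. RBCs were washed three times in PBS (spun 3000 rpm, 7 min, room temperature) and adjusted to 5×10^8 cells/ml. Cell suspension was added to buffer holding 100 μM compound in 1% v/v DMSO/PBS. Controls were 1% DMSO/PBS and sterile water. Samples were shaken at 37 °C for 1 h, spun at 1300 rpm for 5 min, and supernatant absorbance read at 540 nm.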

Escherichia coli = assay: Antimicrobial activity against Escherichia coli ATCC 35218 after 18 to 24 hrs by micro-dilution method; assay type: functional
Cryptococcus neoformans = assay: Antifungal activity against Cryptococcus neoformans clinical isolate after 18 to 24 hrs by micro-dilution method; assay type: functional; procedure, shortened: as §1
Aspergillus niger = assay: Antimicrobial activity against Aspergillus niger clinical isolate after 18 to 24 hrs by micro-dilution method; assay type: functional; procedure, shortened: as §1
Salmonella typhi = assay: Antimicrobial activity against Salmonella typhi MTCC 3216 after 18 to 24 hrs by micro-dilution method; assay type: functional, Salmonella enterica subsp. enterica serovar Typhi; conditions: Salmonella enterica
Procedure, shortened: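 Broth microdilution with twofold serial dilutions from 100 down to 0.78, eight concentrations. Fresh cultures were made up in normal saline, and 0.1 ml of standardized inoculum (1–2 × 10^7 cfu/ml) was added per well. Plates were incubated aerobically at 37 °C for 18–24 h on Mueller-Hinton agar/Luria broth. MIC was the lowest concentration with no visible turbidity compared with the control.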

Staphylococcus aureus = assay: Antimicrobial activity against Staphylococcus aureus ATCC 25323 after 18 to 24 hrs by micro-dilution method; assay type: functional
Pseudomonas aeruginosa = assay: Antimicrobial activity against Pseudomonas aeruginosa ATCC 27893 after 18 to 24 hrs by micro-dilution method; assay type: functional

Cc1ccc(-n2cc(CN(Cc3cn(-c4ccc(C)c(C)c4)nn3)c3nc4ccccc4s3)nn2)cc1C
43%: hemolysis at 1 h, 100 µM [3]
> 100 mg/L: MIC (Enterococcus faecalis) | MIC (Klebsiella pneumoniae) | MIC (Pichia kudriavzevii) | MIC (Shigella boydii) | MIC (Candida albicans [1]) | MIC (Candida albicans [2]) | MIC (Aspergillus fumigatus) | MIC (Candida tropicalis) | MIC (Escherichia coli) | MIC (Cryptococcus neoformans) | MIC (Aspergillus niger) | MIC (Salmonella typhi) | MIC (Staphylococcus aureus) | MIC (Pseudomonas aeruginosa)

CCc1ccc(-n2cc(CN(Cc3cn(-c4ccc(CC)cc4)nn3)c3nc4ccccc4s3)nn2)cc1
48.3%: hemolysis at 1 h, 100 µM [3]
50 mg/L: MIC (Escherichia coli)
> 100 mg/L: MIC (Enterococcus faecalis) | MIC (Klebsiella pneumoniae) | MIC (Pichia kudriavzevii) | MIC (Shigella boydii) | MIC (Candida albicans [1]) | MIC (Candida albicans [2]) | MIC (Aspergillus fumigatus) | MIC (Candida tropicalis) | MIC (Cryptococcus neoformans) | MIC (Aspergillus niger) | MIC (Salmonella typhi) | MIC (Staphylococcus aureus) | MIC (Pseudomonas aeruginosa)

COc1cc(-n2cc(CN(Cc3cn(-c4cc(OC)c(OC)c(OC)c4)nn3)c3nc4ccccc4s3)nn2)cc(OC)c1OC
6.25 mg/L: MIC (Pichia kudriavzevii)
36.6%: hemolysis at 1 h, 100 µM [3]
> 100 mg/L: MIC (Enterococcus faecalis) | MIC (Klebsiella pneumoniae) | MIC (Shigella boydii) | MIC (Candida albicans [1]) | MIC (Candida albicans [2]) | MIC (Aspergillus fumigatus) | MIC (Candida tropicalis) | MIC (Escherichia coli) | MIC (Cryptococcus neoformans) | MIC (Aspergillus niger) | MIC (Salmonella typhi) | MIC (Staphylococcus aureus) | MIC (Pseudomonas aeruginosa)

c1ccc2c(-n3cc(CN(Cc4cn(-c5cccc6ccccc56)nn4)c4nc5ccccc5s4)nn3)cccc2c1
34%: hemolysis at 1 h, 100 µM [3]
> 100 mg/L: MIC (Enterococcus faecalis) | MIC (Klebsiella pneumoniae) | MIC (Pichia kudriavzevii) | MIC (Shigella boydii) | MIC (Candida albicans [1]) | MIC (Candida albicans [2]) | MIC (Aspergillus fumigatus) | MIC (Candida tropicalis) | MIC (Escherichia coli) | MIC (Cryptococcus neoformans) | MIC (Aspergillus niger) | MIC (Salmonella typhi) | MIC (Staphylococcus aureus) | MIC (Pseudomonas aeruginosa)

O=[N+]([O-])c1ccc(-n2cc(CN(Cc3cn(-c4ccc([N+](=O)[O-])cc4)nn3)c3nc4ccccc4s3)nn2)cc1
> 100 mg/L: MIC (Enterococcus faecalis) | MIC (Klebsiella pneumoniae) | MIC (Pichia kudriavzevii) | MIC (Shigella boydii) | MIC (Candida albicans [1]) | MIC (Candida albicans [2]) | MIC (Aspergillus fumigatus) | MIC (Candida tropicalis) | MIC (Escherichia coli) | MIC (Cryptococcus neoformans) | MIC (Aspergillus niger) | MIC (Salmonella typhi) | MIC (Staphylococcus aureus) | MIC (Pseudomonas aeruginosa)
27.9%: hemolysis at 1 h, 100 µM [3]

FC(F)(F)Oc1ccc(-n2cc(CN(Cc3cn(-c4ccc(OC(F)(F)F)cc4)nn3)c3nc4ccccc4s3)nn2)cc1
3.12 mg/L: MIC (Candida albicans [1]) | MIC (Cryptococcus neoformans)
100 mg/L: MIC (Shigella boydii)
> 100 mg/L: MIC (Salmonella typhi)
12.5 mg/L: MIC (Enterococcus faecalis) | MIC (Klebsiella pneumoniae) | MIC (Pichia kudriavzevii) | MIC (Candida albicans [2]) | MIC (Candida tropicalis) | MIC (Aspergillus niger) | MIC (Staphylococcus aureus)
25 mg/L: MIC (Aspergillus fumigatus) | MIC (Escherichia coli) | MIC (Pseudomonas aeruginosa)
9.12%: hemolysis at 1 h, 100 µM [3]

CCCCCc1ccc(-n2cc(CN(Cc3cn(-c4ccc(CCCCC)cc4)nn3)c3nc4ccccc4s3)nn2)cc1
3.28%: hemolysis at 1 h, 100 µM [3]
> 100 mg/L: MIC (Enterococcus faecalis) | MIC (Klebsiella pneumoniae) | MIC (Pichia kudriavzevii) | MIC (Shigella boydii) | MIC (Candida albicans [1]) | MIC (Candida albicans [2]) | MIC (Aspergillus fumigatus) | MIC (Escherichia coli) | MIC (Cryptococcus neoformans) | MIC (Aspergillus niger) | MIC (Salmonella typhi) | MIC (Staphylococcus aureus) | MIC (Pseudomonas aeruginosa)
12.5 mg/L: MIC (Candida tropicalis)

Fc1ccc(-n2cc(CN(Cc3cn(-c4ccc(F)c(Cl)c4)nn3)c3nc4ccccc4s3)nn2)cc1Cl
1.56 mg/L: MIC (Cryptococcus neoformans)
100 mg/L: MIC (Shigella boydii)
5.32%: hemolysis at 1 h, 100 µM [3]
25 mg/L: MIC (Candida albicans [2]) | MIC (Aspergillus fumigatus) | MIC (Escherichia coli)
3.12 mg/L: MIC (Enterococcus faecalis) | MIC (Pichia kudriavzevii) | MIC (Pseudomonas aeruginosa)
50 mg/L: MIC (Klebsiella pneumoniae)
6.25 mg/L: MIC (Candida albicans [1]) | MIC (Aspergillus niger) | MIC (Salmonella typhi) | MIC (Staphylococcus aureus)
12.5 mg/L: MIC (Candida tropicalis)

Fc1ccccc1-n1cc(CN(Cc2cn(-c3ccccc3F)nn2)c2nc3ccccc3s2)nn1
> 100 mg/L: MIC (Enterococcus faecalis) | MIC (Klebsiella pneumoniae) | MIC (Pichia kudriavzevii) | MIC (Shigella boydii) | MIC (Candida albicans [1]) | MIC (Candida albicans [2]) | MIC (Aspergillus fumigatus) | MIC (Candida tropicalis) | MIC (Escherichia coli) | MIC (Cryptococcus neoformans) | MIC (Aspergillus niger) | MIC (Salmonella typhi) | MIC (Staphylococcus aureus) | MIC (Pseudomonas aeruginosa)
26.5%: hemolysis at 1 h, 100 µM [3]

Fc1ccc(-n2cc(CN(Cc3cn(-c4ccc(F)cc4F)nn3)c3nc4ccccc4s3)nn2)c(F)c1
3.12 mg/L: MIC (Enterococcus faecalis) | MIC (Klebsiella pneumoniae) | MIC (Escherichia coli) | MIC (Salmonella typhi) | MIC (Staphylococcus aureus) | MIC (Pseudomonas aeruginosa)
2.47%: hemolysis at 1 h, 100 µM [3]
100 mg/L: MIC (Shigella boydii)
> 100 mg/L: MIC (Pichia kudriavzevii) | MIC (Candida albicans [1]) | MIC (Candida albicans [2]) | MIC (Aspergillus fumigatus) | MIC (Candida tropicalis) | MIC (Cryptococcus neoformans) | MIC (Aspergillus niger)

Clc1ccccc1-n1cc(CN(Cc2cn(-c3ccccc3Cl)nn2)c2nc3ccccc3s2)nn1
50 mg/L: MIC (Klebsiella pneumoniae)
19.5%: hemolysis at 1 h, 100 µM [3]
12.5 mg/L: MIC (Escherichia coli) | MIC (Pseudomonas aeruginosa)
6.25 mg/L: MIC (Enterococcus faecalis) | MIC (Salmonella typhi)
25 mg/L: MIC (Staphylococcus aureus)
> 100 mg/L: MIC (Pichia kudriavzevii) | MIC (Shigella boydii) | MIC (Candida albicans [1]) | MIC (Candida albicans [2]) | MIC (Aspergillus fumigatus) | MIC (Candida tropicalis) | MIC (Cryptococcus neoformans) | MIC (Aspergillus niger)

Fc1cccc(-n2cc(CN(Cc3cn(-c4cccc(F)c4)nn3)c3nc4ccccc4s3)nn2)c1
29.8%: hemolysis at 1 h, 100 µM [3]
> 100 mg/L: MIC (Enterococcus faecalis) | MIC (Klebsiella pneumoniae) | MIC (Pichia kudriavzevii) | MIC (Shigella boydii) | MIC (Candida albicans [1]) | MIC (Candida albicans [2]) | MIC (Aspergillus fumigatus) | MIC (Candida tropicalis) | MIC (Escherichia coli) | MIC (Cryptococcus neoformans) | MIC (Aspergillus niger) | MIC (Salmonella typhi) | MIC (Staphylococcus aureus) | MIC (Pseudomonas aeruginosa)

Clc1cccc(-n2cc(CN(Cc3cn(-c4cccc(Cl)c4Cl)nn3)c3nc4ccccc4s3)nn2)c1Cl
3.12 mg/L: MIC (Cryptococcus neoformans)
50 mg/L: MIC (Staphylococcus aureus)
> 100 mg/L: MIC (Enterococcus faecalis) | MIC (Klebsiella pneumoniae) | MIC (Pichia kudriavzevii) | MIC (Shigella boydii) | MIC (Candida albicans [1]) | MIC (Aspergillus fumigatus) | MIC (Candida tropicalis) | MIC (Escherichia coli) | MIC (Aspergillus niger) | MIC (Pseudomonas aeruginosa)
25 mg/L: MIC (Candida albicans [2])
37.7%: hemolysis at 1 h, 100 µM [3]
100 mg/L: MIC (Salmonella typhi)

Cc1cc(F)ccc1-n1cc(CN(Cc2cn(-c3ccc(F)cc3C)nn2)c2nc3ccccc3s2)nn1
50 mg/L: MIC (Escherichia coli)
> 100 mg/L: MIC (Enterococcus faecalis) | MIC (Klebsiella pneumoniae) | MIC (Pichia kudriavzevii) | MIC (Shigella boydii) | MIC (Candida albicans [1]) | MIC (Candida albicans [2]) | MIC (Aspergillus fumigatus) | MIC (Candida tropicalis) | MIC (Cryptococcus neoformans) | MIC (Aspergillus niger) | MIC (Salmonella typhi) | MIC (Staphylococcus aureus) | MIC (Pseudomonas aeruginosa)
29.8%: hemolysis at 1 h, 100 µM [3]

O=C(O)c1cn(C2CC2)c2cc(N3CCNCC3)c(F)cc2c1=O [CIPROFLOXACIN]
3.12 mg/L: MIC (Pseudomonas aeruginosa)

OC(Cn1cncn1)(Cn1cncn1)c1ccc(F)cc1F [FLUCONAZOLE]
3.12 mg/L: MIC (Candida albicans [2])
0.78 mg/L: MIC (Cryptococcus neoformans)
1.56 mg/L: MIC (Pichia kudriavzevii) | MIC (Candida albicans [1]) | MIC (Aspergillus fumigatus) | MIC (Candida tropicalis) | MIC (Aspergillus niger)

Source: ChEMBL document CHEMBL2375318, “Design, synthesis and antimicrobial activity of novel benzothiazole analogs” (Eur J Med Chem, 2013)
